From ChEMBL document CHEMBL1152928, “Ingol and ingenol diterpenes from the aerial parts of Euphorbia royleana and their antiangiogenic activities” (J Nat Prod, 2009)

Tests used:
[1] = Antiangiogenic activity in zebrafish embryo assessed as inhibition of intersegmental vessel growth at 3 ug/mL after 24 hours by alkaline phosphatase staining relative to control; type: functional, Danio rerio
In short: (§1)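 Embryos at 24 hpf randomly distributed into wells and exposed 24 h. Intersegmental vessels visualized by GFP labeling plus endogenous alkaline phosphatase staining. Activity derived from inhibition ratio of angiogenesis versus 0.1% DMSO vehicle control. PTK787 positive control.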

[2] = Antiangiogenic activity in zebrafish embryo assessed as inhibition of intersegmental vessels growth after 24 hours by alkaline phosphatase staining; type: functional, tissue-based, Danio rerio; in short: as §1
[3] = Antiangiogenic activity in zebrafish embryo assessed as inhibition of intersegmental vessel growth at 10 ug/mL after 24 hours by alkaline phosphatase staining relative to control; type: functional, Danio rerio; in short: as §1
[4] = Antiangiogenic activity in zebrafish embryo assessed as inhibition of intersegmental vessel growth at 5 ug/mL after 24 hours by alkaline phosphatase staining relative to PTK787; type: functional, Danio rerio
[5] = Antiangiogenic activity in zebrafish embryo assessed as inhibition of intersegmental vessel growth at 1 ug/mL after 24 hours by alkaline phosphatase staining relative to control; type: functional, Danio rerio; in short: as §1
[6] = Antiangiogenic activity in zebrafish embryo assessed as inhibition of intersegmental vessel growth at 0.1 ug/mL after 24 hours by alkaline phosphatase staining relative to control; type: functional, Danio rerio; in short: as §1

| Compound | IC50 [2] [µg/mL] | inhibition (INH) [1] [%] | inhibition (INH) [3] [%] | inhibition (INH) [4] [%] | inhibition (INH) [5] [%] | inhibition (INH) [6] [%] |
| --- | --- | --- | --- | --- | --- | --- |
| C/C=C(\C)C(=O)O[C@@H]1/C(C)=C/[C@@]23O[C@@]2(C[C@H](C)[C@@H]3OC(=O)/C(C)=C/C)C(=O)[C@H](C)[C@@H](OC(C)=O)[C@@H]2[C@H]([C@@H]1OC(C)=O)C2(C)C | > 5 | 5.8 | 5 | 5.8 |  |  |
| CC(=O)O[C@H]1[C@@H]2[C@H]([C@H](OC(=O)c3ccccc3)[C@H](O)/C(C)=C/[C@@]34O[C@@]3(C[C@@H](C)[C@@H]4OC(=O)c3ccccc3)C(=O)[C@@H]1C)C2(C)C | > 5 | 1.8 | 3.6 |  | 1.1 |  |
| CC(=O)O[C@H]1[C@H]2[C@@H]([C@H](OC(C)=O)[C@@H](C)C(=O)[C@@]34C[C@H](C)[C@H](OC(=O)c5ccccc5)[C@]3(/C=C(\C)[C@H]1OC(=O)c1ccccc1)O4)C2(C)C | > 5 | 1.8 | 1.8 |  | 1.8 |  |
| C/C=C(\C)C(=O)O[C@H]1[C@H]2[C@@H]([C@H](OC(C)=O)[C@@H](C)C(=O)[C@@]34C[C@H](C)[C@H](OC(=O)/C(C)=C/C)[C@]3(/C=C(\C)[C@H]1O)O4)C2(C)C | > 5 | 3.6 | 4.7 |  | 2.9 |  |
| Clc1ccc(Nc2nnc(Cc3ccncc3)c3ccccc23)cc1.O=C(O)CCC(=O)O | 0.15 |  | 100 |  | 95.5 | 34.6 |

More lines, main results first:

| IC50 [2] [µg/mL] | Compound | inhibition (INH) [1] [%] | inhibition (INH) [3] [%] | inhibition (INH) [4] [%] | inhibition (INH) [5] [%] | inhibition (INH) [6] [%] |
| --- | --- | --- | --- | --- | --- | --- |
| > 5 | CC(=O)O[C@H]1[C@H]2[C@@H]([C@H](OC(C)=O)[C@@H](C)C(=O)[C@@]34C[C@H](C)[C@H](OC(C)=O)[C@]3(/C=C(\C)[C@H]1OC(=O)c1ccccc1)O4)C2(C)C |  |  |  |  |  |
| > 5 | C/C=C(\C)C(=O)O[C@H]1[C@H]2[C@@H]([C@H](OC(C)=O)[C@@H](C)C(=O)[C@@]34C[C@H](C)[C@H](OC(=O)/C(C)=C/C)[C@]3(/C=C(\C)[C@H]1OC(=O)c1ccccc1)O4)C2(C)C | 4.7 | 12.2 | 1.1 |  |  |
| > 5 | C/C=C(\C)C(=O)O[C@H]1[C@H]2[C@@H]([C@H](OC(C)=O)[C@@H](C)C(=O)[C@@]34C[C@@H](C)[C@H](OC(=O)c5ccccc5)[C@]3(/C=C(\C)[C@H]1O)O4)C2(C)C | 1.1 | 0 |  | 5.4 |  |
| > 5 | CC(=O)O[C@H]1[C@@H]2[C@H]([C@H](OC(=O)c3ccccc3)[C@H](O)/C(C)=C/[C@@]34O[C@@]3(C[C@H](C)[C@@H]4OC(=O)c3ccccc3)C(=O)[C@@H]1C)C2(C)C | 2.1 | 0 |  | 0 |  |
| > 5 | C/C=C(\C)C(=O)O[C@H]1[C@H]2[C@@H]([C@H](OC(C)=O)[C@@H](C)C(=O)[C@@]34C[C@H](C)[C@H](OC(=O)c5ccccc5)[C@]3(/C=C(\C)[C@H]1O)O4)C2(C)C | 5.4 | 3.2 | 0 |  |  |
| > 5 | C/C=C(\C)C(=O)O[C@H]1[C@@H](C)C[C@@]23O[C@@]12/C=C(\C)[C@@H](O)[C@@H](OC(=O)c1ccccc1)[C@H]1[C@@H]([C@H](OC(C)=O)[C@@H](C)C3=O)C1(C)C | 3.6 | 4.7 |  | 4.7 |  |
